Blank lines part the entries; values can stand above or below the compound they belong to.
Legend:
[1] = target: T1, Gonadotropin-releasing hormone receptor (Rattus norvegicus) (UniProt P30969); experiment: Duration of action measured using castrated male rat assay to inhibit luteinizing hormone release.; fully active at 72 hr; format: functional
T1 sequence (whole entry): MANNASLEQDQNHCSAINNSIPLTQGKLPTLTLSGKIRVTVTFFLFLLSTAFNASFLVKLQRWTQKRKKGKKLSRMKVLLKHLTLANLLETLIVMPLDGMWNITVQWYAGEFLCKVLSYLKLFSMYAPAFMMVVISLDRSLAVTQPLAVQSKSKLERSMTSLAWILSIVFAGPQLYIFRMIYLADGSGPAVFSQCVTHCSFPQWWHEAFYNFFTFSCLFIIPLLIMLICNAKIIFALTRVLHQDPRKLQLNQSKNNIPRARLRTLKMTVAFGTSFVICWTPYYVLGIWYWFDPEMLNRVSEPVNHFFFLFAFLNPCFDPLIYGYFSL

Rattus norvegicus [2] = organism: Rattus norvegicus; experiment: Effect in the anti ovulatory assay (AOA) in rats expressed as no. of rats ovulating/No of rats treated at 0.5 mg; 6/7; format: functional
Rattus norvegicus [3] = organism: Rattus norvegicus; experiment: Effect in the anti ovulatory assay (AOA) in rats expressed as no. of rats ovulating/No of rats treated at 1.0 mg; 5/13; format: functional
Rattus norvegicus [4] = organism: Rattus norvegicus; experiment: Effect in the anti ovulatory assay (AOA) in rats expressed as no. of rats ovulating/No of rats treated at 2.5 mg; 0/7; format: functional
Rattus norvegicus [5] = organism: Rattus norvegicus; experiment: Effect in the anti ovulatory assay (AOA) in rats expressed as no. of rats ovulating/No of rats treated at 1.0 mg; 0/7; format: functional
[6] = target: T1, Gonadotropin-releasing hormone receptor (Rattus norvegicus); experiment: In vitro potency to inhibit GnRH-mediated LH secretion by cultured pituitary cells relative to [Ac-delta-Pro1,DFpa2,DTrp36]GnRH.; format: functional, cell-based; settings: Pituitary gland cell
Procedure, shortened: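 Dispersed rat pituitary cells in culture; antagonist inhibition of GnRH-stimulated LH secretion. Potency expressed relative to standard antagonist [Ac-Δ3Pro1,D4FPhe2,DTrp3,6]GnRH taken as 1.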

Rattus norvegicus [7] = organism: Rattus norvegicus; experiment: Effect in the anti ovulatory assay (AOA) in rats expressed as no. of rats ovulating/No of rats treated at 2.5 mg; 4/4; format: functional
Rattus norvegicus [8] = organism: Rattus norvegicus; experiment: Effect in the anti ovulatory assay (AOA) in rats expressed as no. of rats ovulating/No of rats treated at 5.0 mg; 0/6; format: functional
Rattus norvegicus [9] = organism: Rattus norvegicus; experiment: Effect in the anti ovulatory assay (AOA) in rats expressed as no. of rats ovulating/No of rats treated at 1.0 mg; 7/8; format: functional
Rattus norvegicus [10] = organism: Rattus norvegicus; experiment: Effect in the anti ovulatory assay (AOA) in rats expressed as no. of rats ovulating/No of rats treated at 2.5 mg; 0/6; format: functional
Rattus norvegicus [11] = organism: Rattus norvegicus; experiment: Effect in the anti ovulatory assay (AOA) in rats expressed as no. of rats ovulating/No of rats treated at 2.5 mg; 0/6
Rattus norvegicus [12] = organism: Rattus norvegicus; experiment: Duration of action measured using castrated male rat assay to inhibit luteinizing hormone release.; fully active at 48 hr but not at 72 hr; format: functional
Rattus norvegicus [13] = organism: Rattus norvegicus; experiment: Effect in the anti ovulatory assay (AOA) in rats expressed as no. of rats ovulating/No of rats treated at 0.5 mg; 6/6; format: functional
Rattus norvegicus [14] = organism: Rattus norvegicus; experiment: Effect in the anti ovulatory assay (AOA) in rats expressed as no. of rats ovulating/No of rats treated at 1.0 mg; 2/10; format: functional
Rattus norvegicus [15] = organism: Rattus norvegicus; experiment: Effect in the anti ovulatory assay (AOA) in rats expressed as no. of rats ovulating/No of rats treated at 1.0 mg; 1/8; format: functional
Rattus norvegicus [16] = organism: Rattus norvegicus; experiment: Effect in the anti ovulatory assay (AOA) in rats expressed as no. of rats ovulating/No of rats treated at 0.5 mg; 10/14; format: functional
Rattus norvegicus [17] = organism: Rattus norvegicus; experiment: Effect in the anti ovulatory assay (AOA) in rats expressed as no. of rats ovulating/No of rats treated at 1.0 mg; 3/11; format: functional
Rattus norvegicus [18] = organism: Rattus norvegicus; experiment: Effect in the anti ovulatory assay (AOA) in rats expressed as no. of rats ovulating/No of rats treated at 0.5 mg; 4/4; format: functional

Compound: CC(=O)Nc1ccc(C[C@H](NC(=O)[C@H](CO)NC(=O)[C@@H](Cc2cccnc2)NC(=O)[C@@H](Cc2ccc(Cl)cc2)NC(=O)[C@@H](Cc2ccc3ccccc3c2)NC(C)=O)C(=O)N[C@H](Cc2ccc(NC(C)=O)cc2)C(=O)N[C@@H](CC(C)C)C(=O)N[C@@H](CCCCNC(C)C)C(=O)N2CCC[C@H]2C(=O)N[C@H](C)N)cc1
Duration of action [1]: 72 h
No. of rats ovulated (Rattus norvegicus [2]): 6
No. of rats ovulated (Rattus norvegicus [3]): 5
No. of rats ovulated (Rattus norvegicus [4]): 0

Compound: CC(=O)N[C@H](Cc1ccc2ccccc2c1)C(=O)N[C@H](Cc1ccc(Cl)cc1)C(=O)N[C@H](Cc1cccnc1)C(=O)N[C@@H](CO)C(=O)N(C)[C@@H](Cc1ccc(Nc2n[nH]c(N)n2)cc1)C(=O)N[C@H](Cc1ccc(Nc2n[nH]c(N)n2)cc1)C(=O)N[C@@H](CC(C)C)C(=O)N[C@@H](Cc1ccc(CNC(C)C)cc1)C(=O)N1CCC[C@H]1C(=O)N[C@H](C)N
No. of rats ovulated (Rattus norvegicus [7]): 4
No. of rats ovulated (Rattus norvegicus [8]): 0

Compound: CC(=O)N[C@H](Cc1ccc2ccccc2c1)C(=O)N[C@H](Cc1ccc(Cl)cc1)C(=O)N[C@H](Cc1cccnc1)C(=O)N[C@@H](CO)C(=O)N[C@@H](Cc1ccc(NC(=O)CCCNc2n[nH]c(N)n2)cc1)C(=O)N[C@H](Cc1ccc(NC(=O)CCCNc2n[nH]c(N)n2)cc1)C(=O)N[C@@H](CC(C)C)C(=O)N[C@@H](CCCCNC(C)C)C(=O)N1CCC[C@H]1C(=O)N[C@H](C)N
Duration of action [1]: 72 h
No. of rats ovulated (Rattus norvegicus [15]): 1
No. of rats ovulated (Rattus norvegicus [16]): 10
Relative potency [6]: 0.21

Compound: CC(=O)N[C@H](Cc1cnc2ccccc2c1)C(=O)N[C@H](Cc1ccc(Cl)cc1)C(=O)N[C@H](Cc1cccnc1)C(=O)N[C@@H](CO)C(=O)N[C@@H](Cc1ccc(Nc2n[nH]c(N)n2)cc1)C(=O)N[C@H](Cc1ccc(Nc2n[nH]c(N)n2)cc1)C(=O)N[C@@H](CC(C)C)C(=O)N[C@@H](CCCCNC(C)C)C(=O)N1CCC[C@H]1C(=O)N[C@H](C)N
No. of rats ovulated (Rattus norvegicus [17]): 3
No. of rats ovulated (Rattus norvegicus [18]): 4

Further lines, with some results ahead:

Duration of action [1]: 72 h
Relative potency [6]: 1.3
Compound: CC(=O)N[C@H](Cc1ccc2ccccc2c1)C(=O)N[C@H](Cc1ccc(Cl)cc1)C(=O)N[C@H](Cc1cccnc1)C(=O)N[C@@H](CO)C(=O)N[C@@H](Cc1ccc(Nc2n[nH]c(N)n2)cc1)C(=O)N[C@H](Cc1ccc(Nc2n[nH]c(N)n2)cc1)C(=O)N[C@@H](CC(C)C)C(=O)N[C@@H](CCCCNC(C)C)C(=O)N1CCC[C@H]1C(=O)N[C@H](C)N
No. of rats ovulated (Rattus norvegicus [5]): 0

Duration of action [1]: 72 h
Relative potency [6]: 0.74
Compound: CC(=O)N[C@H](Cc1ccc2ccccc2c1)C(=O)N[C@H](Cc1ccc(Cl)cc1)C(=O)N[C@H](Cc1cccnc1)C(=O)N[C@@H](CO)C(=O)N[C@@H](Cc1ccc(N)cc1)C(=O)N[C@H](Cc1ccc(N)cc1)C(=O)N[C@@H](CC(C)C)C(=O)N[C@@H](CCCCNC(C)C)C(=O)N1CCC[C@H]1C(=O)N[C@H](C)N
No. of rats ovulated (Rattus norvegicus [9]): 7
No. of rats ovulated (Rattus norvegicus [10]): 0
No. of rats ovulated (Rattus norvegicus [11]): 0

Relative potency [6]: 0.48
Compound: CC(=O)N[C@H](Cc1ccc2ccccc2c1)C(=O)N[C@H](Cc1ccc(Cl)cc1)C(=O)N[C@H](Cc1cccnc1)C(=O)N[C@@H](CO)C(=O)N[C@@H](Cc1ccc(NC(=O)CCCCCNc2n[nH]c(N)n2)cc1)C(=O)N[C@H](Cc1ccc(NC(=O)CCCCCNc2n[nH]c(N)n2)cc1)C(=O)N[C@@H](CC(C)C)C(=O)N[C@@H](CCCCNC(C)C)C(=O)N1CCC[C@H]1C(=O)N[C@H](C)N
Duration of action (Rattus norvegicus [12]): 48 h
No. of rats ovulated (Rattus norvegicus [13]): 6
No. of rats ovulated (Rattus norvegicus [14]): 2

— ChEMBL document CHEMBL1128434, “Gonadotropin-releasing hormone antagonists: novel members of the azaline B family” (1995)
